Results gathered from unrelated publications.
Each line is one published result; the experiments were not run side by side.
Target: Tyrosine-protein kinase TXK (TXK, Homo sapiens, UniProt P42681)
Residues used in one study (P42681 1-527): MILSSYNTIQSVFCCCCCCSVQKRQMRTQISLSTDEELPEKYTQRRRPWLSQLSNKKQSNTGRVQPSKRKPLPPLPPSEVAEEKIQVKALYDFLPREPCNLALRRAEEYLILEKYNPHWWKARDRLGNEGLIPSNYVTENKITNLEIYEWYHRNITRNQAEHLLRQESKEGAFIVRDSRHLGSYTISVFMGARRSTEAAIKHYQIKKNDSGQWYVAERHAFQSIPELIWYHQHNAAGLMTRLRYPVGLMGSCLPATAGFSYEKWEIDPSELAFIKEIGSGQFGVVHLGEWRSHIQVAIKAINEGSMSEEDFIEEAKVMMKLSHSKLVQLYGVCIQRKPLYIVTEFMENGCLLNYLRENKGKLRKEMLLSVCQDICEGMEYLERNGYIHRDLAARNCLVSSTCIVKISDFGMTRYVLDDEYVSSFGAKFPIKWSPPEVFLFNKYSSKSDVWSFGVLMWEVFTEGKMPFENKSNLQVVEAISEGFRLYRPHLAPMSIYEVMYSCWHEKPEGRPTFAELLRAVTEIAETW

`O=C(NCc1ncc(C(F)(F)F)cc1Cl)c1ccc2c(c1)C1(CCS(=O)(=O)CC1)[C@@H](C1CC1)N2S(=O)(=O)c1ccc(F)cc1` gave a remaining binding of 83% (binding; competition with immobilised ligand; 1 µM).
The remaining signal of `O=C1Nc2ccc(Cl)cc2C1=Cc1cc(Cl)c(O)c(Cl)c1` is reported as 86.6% (cell-free assay; 0.5 µM).
For `COc1cc2ncnc(Nc3ccc(Oc4ccccc4)c(C)c3C)c2cc1OC`, the inhibition was 2% (enzyme activity; inhibitor; 1 µM).
`Nc1ncnc2occ(-c3ccc(NC(=O)Nc4cc(C(F)(F)F)ccc4F)cc3)c12` has a remaining activity of 14% (enzyme activity; inhibitor; 20 µM).
`CCCS(=O)(=O)Nc1ccc(F)c(C(=O)c2c[nH]c3ncc(-c4ccc(Cl)cc4)cc23)c1F` has an inhibition of less than 10% (enzyme activity; inhibitor; 1 µM).
For `Cc1cnc(NC2CCOCC2)nc1-n1cnc(C(=O)NC(CN)c2cc(F)cc(Cl)c2)c1` (stereo not shown), the remaining activity was 102% (enzyme activity; inhibitor; radiometric; 1 µM).
For `Cn1nc(C(=O)NCc2ccc(C(=O)O)cc2)cc1-c1ccc2[nH]ccc2c1`, the remaining binding was 90% (binding; competition with immobilised ligand; 0.1 µM).
`N#CCCc1ccc2c(c1)-c1[nH]c3ccc([N+](=O)[O-])cc3c1CC(=O)N2` gave a remaining signal of 67.6% (cell-free assay; 0.5 µM).
`Cc1c(NC(=O)c2cc(C(N)=O)nc3cc(F)ccc23)c(C(F)(F)F)nn1Cc1ccc(C#N)cc1` gave a remaining binding of 99% (binding; competition with immobilised ligand; 1 µM).
`COc1cc(Cl)c(C(=O)N[C@@H](CN[C@H]2CC[C@@H](N)CC2)Cc2ccc(C#N)cc2)cc1-c1ccc(CN[C@H](C)c2ccc(C)cc2)o1` gave a remaining activity of 88% (enzyme activity; inhibitor; 1 µM).
`Cc1cc(NC(=O)c2cccc3cc(-c4cccc5[nH]nc(N)c45)ccc23)ccc1F` gave an activity vs control of 123% (enzyme activity; inhibitor; 0.1 µM).
`O=C(Nc1cnn(-c2csc(C(=O)NC3COC3)c2)c1)Nc1ccccc1Cl` has a remaining activity of 89.8% (enzyme activity; inhibitor; 5 µM).
With `COc1cc(-c2cn(C3CCc4ccccc4N(CC(F)(F)F)C3=O)nn2)ccc1-n1ccc(C)n1` (stereo not shown) the remaining binding was 84% (binding; competition with immobilised ligand; 1 µM).
`CC(C)(O)[C@H]1CC[C@H](Nc2ccc3ncc(-c4cccc(C(F)(F)F)c4)n3n2)CC1` gave a remaining activity of 62.6% (enzyme activity; inhibitor; 1 µM).
`CCOc1cc(-c2nncn2C)ccc1Nc1ncc2cc(C)nc(NCC(C)(C)C)c2n1` gave an inhibition of less than 15% (enzyme activity; inhibitor; FRET; 1 µM).
With `Cc1ccc(C(=O)Nc2ccc(CN3CCN(C)CC3)c(C(F)(F)F)c2)cc1C#Cc1cnc2cccnn12` the remaining activity was 25% (enzyme activity; inhibitor; 23.5 nM).
With `CC(C)(C)c1nc(-c2cccc(NS(=O)(=O)c3c(F)cccc3F)c2F)c(-c2ccnc(N)n2)s1` the remaining activity was 88% (enzyme activity; inhibitor; radiometric; 1 µM).
`CCCCN(CCCC)C(=O)CN1C[C@@H](c2cc(OC)c3c(c2)OCO3)[C@H](C(=O)O)[C@H]1CC(C)(C)CCC` gave a remaining binding of 100% (cell-free assay; competition with immobilised ligand; 1 µM).
`CCN(CC)c1ccc(C2=NNC(=O)CC2C)cc1[N+](=O)[O-]` (stereo not shown) gave a remaining activity of 84% (enzyme activity; inhibitor; 10 µM).
